Calls of active or inactive are those of the source. The calls are words filed in the database; no cut-off is given here.

For this experiment, the system named is Rattus norvegicus. As to the kind of experiment: Reversal of haloperidol-induced catalepsy in Sprague-Dawley rat assessed as decrease in latency to remove forepaws from bar at 10 mg/kg, po administered 30 mins prior to test. Type of experiment: functional, organism-based. The method, boiled down:
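Male Sprague-Dawley rats were randomized and given haloperidol 0.75 mg/kg i.p., then 60 min in home cage. Vehicle or compound (10 mg/kg) was given orally 30 min before catalepsy testing, N = 11–12 rats/group. Data analyzed by one-way ANOVA with Dunnett's test versus vehicle + haloperidol.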

As for `Fc1ccc(Nc2n[nH]c3cccnc23)cc1Cl`, the outcome was Active.

The values above are taken from ChEMBL document CHEMBL4308847, “Discovery, Structure-Activity Relationship, and Biological Characterization of a Novel Series of 6-((1 H-Pyrazolo[4,3- b]pyridin-3-yl)amino)-benzo[ d]isothiazole-3-carboxamides as Positive Allosteric Modulators of the Metabotropic Glutamate Receptor 4 (mGlu4)” (J Med Chem, 2018).
